Publication PMC6226116 (Clinical and Translational Science, 2018)
Like-named read-outs stand apart in the source and are kept apart here.

How the values were obtained:
[1] = type: in vivo, human
[2] = cited from earlier work
[3] = cited from earlier work; remark: listed apart in the source
P‐gp = conditions: LLC‐PK1‐P‐gp cell monolayers; cited from earlier work
[4] = Cyclosporine and tacrolimus trough concentrations before the third dose; type: in vivo, human; conditions: tacrolimus 5 mg oral once daily, predose on day 3
Summary of the method: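 Healthy adult male volunteers (n=12) took each test compound orally once daily for 3 days in separate treatment periods (100 mg as soft gelatin capsules; 5 mg). They fasted from 10 h before to 2 h after dosing and avoided CYP-affecting medications. Blood was drawn immediately before the day-3 dose, processed by a certified clinical laboratory, and plasma concentrations were measured by validated LC-MS/MS.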

[5] = with tacrolimus; cited from earlier work
[6] = co‐administration of cyclosporine; cited from earlier work
[7] = both, human, plasma, oral, 100 mg
[8] = in the presence of cyclosporine vs apixaban alone
[9] = in the presence of tacrolimus vs apixaban alone
[10] = co‐administration with ketoconazole, humans

COc1ccc(-n2nc(C(N)=O)c3c2C(=O)N(c2ccc(N4CCCCC4=O)cc2)CC3)cc1 [Apixaban]
CL/F ([1]; apixaban 10 mg oral alone, arithmetic mean (SD) [minimum, maximum]): 5.8 L/h
T max ([1]; apixaban with tacrolimus 5 mg daily for 3 days, median [minimum, maximum]): 2.5 [1, 4] h
Vd/F [1, 7]: 45 L
half-life [1, 7]: 6.8 h
Tmax ([1]; both, human, plasma, po, 10 mg): 2.5 h
Vd/F ([1]; both, human, plasma, po, 10 mg): 89 L
half-life ([1]; both, human, plasma, po, 10 mg): 12.1 h
GMR for apixaban AUC(0–tlast) [1, 8]: 120%
GMR for apixaban AUC(0–∞) [1, 8]: 119%
GMR for apixaban C max [1, 8]: 143%
GMR for apixaban AUC(0–tlast) [1, 9]: 78%
GMR for apixaban AUC(0–∞) [1, 9]: 77%
GMR for apixaban C max [1, 9]: 87%
increase in apixaban exposure ([1]; with cyclosporine co-administration): 20%
decrease in apixaban exposure ([1]; with tacrolimus co-administration): 22%
increase in apixaban AUC ([2]; administration with diltiazem): 1.4 fold
increase in apixaban C max ([2]; administration with diltiazem): 1.3 fold
increase in apixaban AUC [2, 10]: twofold
increase in apixaban C max [2, 10]: 1.6 fold

COc1ccc2c(O[C@@H]3C[C@H]4C(=O)N[C@]5(C(=O)NS(=O)(=O)C6CC6)C[C@H]5/C=C\CCCCN(C)C(=O)[C@@H]4C3)cc(-c3nc(C(C)C)cs3)nc2c1C [simeprevir]
increase in AUC(0‐24) of simeprevir ([3]; with cyclosporine): 5.8 fold
increase in C max of simeprevir ([3]; with cyclosporine): 4.7 fold
increase in AUC(0‐24) of simeprevir ([3]; with tacrolimus): 85%
increase in Cmax of simeprevir ([3]; with tacrolimus): 79%

CC(=O)N1CCN(c2ccc(OCC3COC(Cn4ccnc4)(c4ccc(Cl)cc4Cl)O3)cc2)CC1 (stereo not shown) [ketoconazole]
inhibition of apixaban efflux (P‐gp): extensively inhibited

C=CC[C@@H]1/C=C(\C)C[C@H](C)C[C@H](OC)[C@H]2O[C@@](O)(C(=O)C(=O)N3CCCC[C@H]3C(=O)O[C@H](/C(C)=C/[C@@H]3CC[C@@H](O)[C@H](OC)C3)[C@H](C)[C@@H](O)CC1=O)[C@H](C)C[C@@H]2OC [tacrolimus]
trough concentration, mean (SD) [4]: 3.8 (2.3) ng/mL

CC(C)c1c(C(=O)Nc2ccccc2)c(-c2ccccc2)c(-c2ccc(F)cc2)n1CC[C@@H](O)C[C@@H](O)CC(=O)O [atorvastatin]
impact on atorvastatin pharmacokinetics [5]: no impact

COc1cc2c(c(OC)c1OC)-c1ccc(OC)c(=O)cc1[C@@H](NC(C)=O)CC2 [colchicine]
increase in colchicine AUC(0–∞) [6]: 215%
increase in colchicine C max [6]: 224%
